Laboratory results as given in ChEMBL document CHEMBL1122368, “Synthesis and antihypertensive activity of some new quinazoline derivatives” (1983).

How the values were obtained:
Rattus norvegicus [1] = assay: Hypotensive activity in anesthetized rats, dose that produced a 30% fall in mean blood pressure; type: functional
Outline: (§1)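 Normotensive rats under urethane anaesthesia, arterial pressure recorded, femoral vein cannulated. Dosing iv in rising doses (0.01, 0.1, 1, 10 μmol/kg) at 30-min intervals, 1 mL/kg over 2 min; solvent-treated controls. Colonic temperature held at 38.0 ± 0.3 °C. Effect read at its maximum, 1–5 min after injection. ED30 is the dose (μmol/kg) giving a 30% fall in mean blood pressure.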

Rattus norvegicus [2] = assay: Hypotensive activity in anesthetized rats, dose that produced a 30% fall in mean blood pressure after 30 minutes; type: functional
Outline: as §1, with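 “solvent controls; colonic” for “solvent-treated controls. Colonic”, “temperature” for “temperature held at”, “Fall in pressure” for “Effect”, “30” for “at its maximum, 1–5”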

Rattus norvegicus [3] = assay: Antihypertensive activity as fall in systolic blood pressure after 1 h of 1 umol/kg po dosing in Spontaneously hypertensive rats.; type: functional, Artery
Outline: (§2)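 Conscious spontaneously hypertensive rats dosed by gavage, about 1 mL/rat. Systolic pressure recorded by tail-cuff after warming the rats 30 min at 36 °C. Fall in systolic BP (mmHg) read versus control values; listed values are significant decreases (p ≤ 0.05), otherwise marked NS. Baseline systolic pressure 175–190 mmHg across experiments.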

Rattus norvegicus [4] = assay: Antihypertensive activity as fall in systolic blood pressure after 5 hr of 1 umol/kg po dosing in Spontaneously hypertensive rats.; type: functional, Artery; outline: as §2
Rattus norvegicus [5] = assay: Antihypertensive activity as fall in systolic blood pressure after 5 hr of 10 uM/kg po dosing in Spontaneously hypertensive rats.; type: functional, Artery; outline: as §2
Rattus norvegicus [6] = assay: Antihypertensive activity as fall in systolic blood pressure after 3 hr of 10 uM/kg po dosing in Spontaneously hypertensive rats.; type: functional, Artery; outline: as §2
Rattus norvegicus [7] = assay: Antihypertensive activity as fall in systolic blood pressure after 3 hr of 1 umol/kg po dosing in Spontaneously hypertensive rats.; type: functional, Artery; outline: as §2
Rattus norvegicus [8] = assay: Antihypertensive activity as fall in systolic blood pressure after 1 hr of 10 uM/kg po dosing in Spontaneously hypertensive rats.; type: functional, Artery; outline: as §2
Rattus norvegicus [9] = assay: Antihypertensive activity as fall in systolic blood pressure after 5 h of 1 umol/kg po dosing in Spontaneously hypertensive rats;NS means nonsignificant change in blood pressure.; type: functional, organism-based; conditions: Artery; outline: as §2
Rattus norvegicus [10] = assay: Antihypertensive activity as fall in systolic blood pressure after 1 hr of 10 uM/kg po dosing in Spontaneously hypertensive rats;NS means nonsignificant change in blood pressure.; type: functional, organism-based; conditions: Artery; outline: as §2
Rattus norvegicus [11] = assay: Antihypertensive activity as fall in systolic blood pressure after 1 h of 100 umol/kg po dosing in Spontaneously hypertensive rats.; type: functional, Artery; outline: as §2
Rattus norvegicus [12] = assay: Antihypertensive activity as fall in systolic blood pressure after 1 hr of 1 uM/kg po dosing in Spontaneously hypertensive rats.; type: functional, Artery; outline: as §2
Rattus norvegicus [13] = assay: Antihypertensive activity as fall in systolic blood pressure after 3 hr of 100 umol/kg po dosing in Spontaneously hypertensive rats.; type: functional, Artery; outline: as §2
Rattus norvegicus [14] = assay: Antihypertensive activity as fall in systolic blood pressure after 3 hr of 1 uM/kg po dosing in Spontaneously hypertensive rats.; type: functional, Artery; outline: as §2
Rattus norvegicus [15] = assay: Antihypertensive activity as fall in systolic blood pressure after 5 hr of 1 uM/kg po dosing in Spontaneously hypertensive rats.; type: functional, Artery; outline: as §2
Rattus norvegicus [16] = assay: Antihypertensive activity as fall in systolic blood pressure after 5 h of 100 umol/kg po dosing in Spontaneously hypertensive rats.; type: functional, Artery; outline: as §2
Rattus norvegicus [17] = assay: Antihypertensive activity as fall in systolic blood pressure after 3 h of 100 umol/kg po dosing in Spontaneously hypertensive rats.; type: functional, Artery; outline: as §2
Rattus norvegicus [18] = assay: Antihypertensive activity as fall in systolic blood pressure after 3 hr of 1 umol/kg po dosing in Spontaneously hypertensive rats;NS means nonsignificant change in blood pressure.; type: functional, organism-based; conditions: Artery; outline: as §2
Rattus norvegicus [19] = assay: Antihypertensive activity as fall in systolic blood pressure after 1 hr of 100 umol/kg po dosing in Spontaneously hypertensive rats.; type: functional, Artery; outline: as §2
Rattus norvegicus [20] = assay: Antihypertensive activity as fall in systolic blood pressure after 3 h of 0.3 umol/kg po dosing in Spontaneously hypertensive rats.; type: functional, Artery; outline: as §2
Rattus norvegicus [21] = assay: Antihypertensive activity as fall in systolic blood pressure after 5 hr of 3 umol/kg po dosing in Spontaneously hypertensive rats.; type: functional, Artery; outline: as §2
Rattus norvegicus [22] = assay: Antihypertensive activity as fall in systolic blood pressure after 1 h of 3 umol/kg po dosing in Spontaneously hypertensive rats.; type: functional, Artery; outline: as §2
Rattus norvegicus [23] = assay: Antihypertensive activity as fall in systolic blood pressure after 5 h of 0.3 umol/kg po dosing in Spontaneously hypertensive rats.; type: functional, Artery; outline: as §2
Rattus norvegicus [24] = assay: Antihypertensive activity as fall in systolic blood pressure after 3 h of 3 umol/kg po dosing in Spontaneously hypertensive rats.; type: functional, Artery; outline: as §2
Rattus norvegicus [25] = assay: Antihypertensive activity as fall in systolic blood pressure after 1 h of 0.3 umol/kg po dosing in Spontaneously hypertensive rats;NS means nonsignificant change in blood pressure.; type: functional, organism-based; conditions: Artery; outline: as §2

SMILES	ED30 (Rattus norvegicus [1]) [µM/kg]	ED30 (Rattus norvegicus [2]) [µM/kg]	also measured
COc1cc2nc(N3CCC(C(=O)OCC(C)(C)C)CC3)nc(N)c2cc1OC.Cl	0.03	2	
CCOC(=O)C1CCN(c2nc(N)c3cc(OC)c(OC)cc3n2)CC1.Cl	0.3	30	
COc1cc2nc(N3CCC(C(=O)NC(C)(C)C)CC3)nc(N)c2cc1OC.Cl	0.08	1	
COc1cc2nc(N3CCC(C(O)C4CCCCC4)CC3)nc(N)c2cc1OC.Cl (configuration not stated)	0.06	0.1	Decrease in SBP (Rattus norvegicus [3]): 12 mmHg; Decrease in SBP (Rattus norvegicus [4]): 19 mmHg; Decrease in SBP (Rattus norvegicus [5]): 38 mmHg; Decrease in SBP (Rattus norvegicus [6]): 30 mmHg; Decrease in SBP (Rattus norvegicus [7]): 17 mmHg; Decrease in SBP (Rattus norvegicus [8]): 25 mmHg
COc1cc2nc(N3CCCC(C(=O)N4CCCC4)C3)nc(N)c2cc1OC.Cl (stereo in doubt; 6i)	12	30	
COc1cc2nc(N3CCC(C(=O)C4CCCCC4)CC3)nc(N)c2cc1OC.Cl	0.07	0.1	Decrease in SBP (Rattus norvegicus [9]): Not significant; Decrease in SBP (Rattus norvegicus [10]): Not significant; Decrease in SBP (Rattus norvegicus [3]): 15 mmHg; Decrease in SBP (Rattus norvegicus [5]): 51 mmHg; Decrease in SBP (Rattus norvegicus [6]): 54 mmHg; Decrease in SBP (Rattus norvegicus [7]): 20 mmHg
COc1cc2nc(N3CCC(Cc4ccccc4)CC3)nc(N)c2cc1OC.Cl	0.06	0.07	
COc1cc2nc(N3CCC(C(=O)N4CCCCC4C)CC3)nc(N)c2cc1OC.Cl (configuration not stated)	0.1	0.9	
COc1cc2nc(N3CCC(C(=O)N4C(C)CCC4C)CC3)nc(N)c2cc1OC.Cl (configuration not stated)	0.08	0.2	
COc1cc2nc(N3CCC(C(=O)N4CCCC4)CC3)nc(N)c2cc1OC.Cl	0.2	0.4	
CCCCC(O)C1CCN(c2nc(N)c3cc(OC)c(OC)cc3n2)CC1.Cl (configuration not stated)	0.1	0.7	
CCCCC(=O)C1CCN(c2nc(N)c3cc(OC)c(OC)cc3n2)CC1.Cl	0.03	0.06	Decrease in SBP (Rattus norvegicus [9]): Not significant; Decrease in SBP (Rattus norvegicus [3]): 13 mmHg; Decrease in SBP (Rattus norvegicus [5]): 27 mmHg; Decrease in SBP (Rattus norvegicus [6]): 36 mmHg; Decrease in SBP (Rattus norvegicus [7]): 14 mmHg; Decrease in SBP (Rattus norvegicus [8]): 40 mmHg
COc1cc2nc(N3CCC(C(=O)N4CCCCCC4)CC3)nc(N)c2cc1OC.Cl	0.01	0.05	
COc1cc2nc(N3CCC(C(=O)N4CCCCC4)CC3)nc(N)c2cc1OC.Cl	0.02	0.08	
COc1cc2nc(N3CCC(C(C)O)CC3)nc(N)c2cc1OC.Cl (configuration not stated)	0.5	0.7	
COc1cc2nc(N3CCC(C(O)C4CCCC4)CC3)nc(N)c2cc1OC.Cl (configuration not stated)	0.1	0.7	
COc1cc2nc(N3CCC(C(=O)c4cccs4)CC3)nc(N)c2cc1OC.Cl	0.2	6	
COc1cc2nc(N3CCN(C(=O)c4ccco4)CC3)nc(N)c2cc1OC [PRAZOSIN]	0.01	0.03	Decrease in SBP (Rattus norvegicus [11]): 38 mmHg; Decrease in SBP (Rattus norvegicus [12]): 29 mmHg; Decrease in SBP (Rattus norvegicus [13]): 30 mmHg; Decrease in SBP (Rattus norvegicus [14]): 30 mmHg; Decrease in SBP (Rattus norvegicus [15]): 26 mmHg; Decrease in SBP (Rattus norvegicus [16]): 26 mmHg; Decrease in SBP (Rattus norvegicus [5]): 34 mmHg; Decrease in SBP (Rattus norvegicus [6]): 36 mmHg; Decrease in SBP (Rattus norvegicus [8]): 38 mmHg
COc1cc2nc(N3CCC(C(N)=O)CC3)nc(N)c2cc1OC.Cl	0.1	0.8	
CCOC(=O)C1CCCN(c2nc(N)c3cc(OC)c(OC)cc3n2)C1.Cl (stereo in doubt; 6c)	0.8	20	
COc1cc2nc(N3CCC(C(=O)N4CCCCCCC4)CC3)nc(N)c2cc1OC.Cl	0.02	0.05	Decrease in SBP (Rattus norvegicus [9]): Not significant; Decrease in SBP (Rattus norvegicus [17]): 66 mmHg; Decrease in SBP (Rattus norvegicus [3]): 11 mmHg; Decrease in SBP (Rattus norvegicus [16]): 83 mmHg; Decrease in SBP (Rattus norvegicus [5]): 26 mmHg; Decrease in SBP (Rattus norvegicus [18]): Not significant; Decrease in SBP (Rattus norvegicus [19]): 52 mmHg; Decrease in SBP (Rattus norvegicus [6]): 29 mmHg; Decrease in SBP (Rattus norvegicus [8]): 29 mmHg
COc1cc2nc(N3CCC(C)CC3)nc(N)c2cc1OC.Cl	0.08		
COc1cc2nc(N3CCCC(C(=O)N4CCCC4)C3)nc(N)c2cc1OC.Cl (stereo in doubt; 6ii)	10	15	
COc1cc2nc(N3CCC(C(=O)N4C(C)CCCC4C)CC3)nc(N)c2cc1OC.Cl (configuration not stated)	0.08	0.2	
COc1cc2nc(N3CCC(C(=O)N4CCC4)CC3)nc(N)c2cc1OC.Cl	0.07	0.4	
CCC(=O)C1CCN(c2nc(N)c3cc(OC)c(OC)cc3n2)CC1.Cl	5	30	
CCOC(=O)C1CCCN(c2nc(N)c3cc(OC)c(OC)cc3n2)C1.Cl (stereo in doubt; 6cc)	0.2		
COc1cc2nc(N3CCC(C(=O)C4CCCC4)CC3)nc(N)c2cc1OC.Cl	0.06	0.09	Decrease in SBP (Rattus norvegicus [20]): 11 mmHg; Decrease in SBP (Rattus norvegicus [21]): 35 mmHg; Decrease in SBP (Rattus norvegicus [22]): 34 mmHg; Decrease in SBP (Rattus norvegicus [3]): 18 mmHg; Decrease in SBP (Rattus norvegicus [23]): 11 mmHg; Decrease in SBP (Rattus norvegicus [4]): 21 mmHg; Decrease in SBP (Rattus norvegicus [5]): 50 mmHg; Decrease in SBP (Rattus norvegicus [24]): 34 mmHg; Decrease in SBP (Rattus norvegicus [25]): Not significant; Decrease in SBP (Rattus norvegicus [6]): 54 mmHg; Decrease in SBP (Rattus norvegicus [7]): 20 mmHg; Decrease in SBP (Rattus norvegicus [8]): 45 mmHg
